B1: tRNA (parent)
chain: GUUCCGUUGGCGUAAUGGUAACGCGUCUCCCUCCUAAGGAGAAGACUGCGGGUUCGAGUCCCGUACGGAACG

This sample holds only a part of the variants without activity.

In the data set the parent is B1. The data set can be described thus: yeast fitness relative to wild type (ratio to wild type); higher = fitter; tRNA-Arg(CCU), competitive growth, 37 C, YPD. In short, it runs like this: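 A pool of Saccharomyces cerevisiae strains, each with a tRNA-Arg(CCU) gene variant at the native genomic locus, was competed in YPD at 37°C for 24 hours across six parallel replicates. The variants had been chemically synthesised at a 3% per-site mutation rate over 69 sites, and gene amplicons before and after competition were read by 100-nucleotide paired-end sequencing. Darwinian fitness relative to wild type rested on changes in genotype frequencies. Genotypes required ≥ 100 starting reads, and estimates < 0.5 were set to 0.5.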
Turning to GUACCGUUGGCGUAAUGGUAACGCGUCUCCCUCCUAAGGCGAAGACUGCGGGUUCGAGUCCCGUACGGAACG, the yeast fitness stood at 0.635.
The result for GUACCGUUGGCGUAAUGGUAACGCGUCUCCCUCCUAAGGGGAAGACUGCGGGUUCGAGUCCCGUACGGAACG reads 0.888.
The result for GUACCGUUGGCGUAAUGGUAUCCCGUCUCCCUCCUAAGGAGACGACUGCGGGUUCGAGUCCCGUACGGAACG reads at most 0.5; that for GUACCGUUGGCGUAAUGGUAACGCGUCUCCCUCCUAAGGGGAAGACUGUGGGUUCGAGUCCCGUACGGAACG, 0.54.
Next, GUACCGUUGGCGUAAUGGUAACGCGUCUCCCUCCUAUCGAGAAGACUGCGGGUUCGAGUCCCGUACGGAACG: at most 0.5; GUACCGUUGGCGUAAUGGUCACGCGUCUCCCACCUAAGGAGAAGACUGCGGGUUCGAGUCCCGUUCGGAACG: at most 0.5; GUACCGUUGGCGUAAUGGUUACGCGUCUCCCUCCUAAGGAGAAGACUGCGGGUUCGAGUCCCGUACGGAACG: 0.834.
Consider GUACCGUUGGCGUAAUGGUGACGCGUCUCCCUCCUAAGGAGAAGACUGCGGGUUCGAGUCCCGUACGGAACG, for which the yeast fitness came to 1.
Next, GUACCGUUGGCGUAAUGGUAACGCGUCUCCCUCCUAAGGUGAAGACUGCGGGUUCGAGUCCCGUACGGAGCG: 0.597; GUACCGUUGGCGUAAUGGUAGCCCGUCUCCCUCCUUAGGAGAAGACUGCGGGUUCGAGUACCGUACGGAACG: at most 0.5; GUACCGUUGGCGUAAUGGUAACGCGUCUCCCUCCUAAGGAGCAGACUGCGGGUUCGAGUCCCGUACGGAACG: 0.72.
Next, GUACCGUUGGCGUAAUGGUAACGCGUCUCCCUCCUAAGGAGGAGACUGCGGGUUCGAGUCCCGUACGGAACG: 0.73; GUACCGUUGGCGUAAUGGUAACGCGUCUCCCUCCUUAGGAGAAGACUGCGGGGUCGAGUCCCGUACGGAACG: 0.619.
For GUACCGUUGGCGUAAUGGUAUCGCGUCACCCUCCUAAGGAGCAGACUGCGGGUUCGGGUCCCGUAAGGAACG, the yeast fitness was at most 0.5.
Next, GUACCGUUGGCGUAGUGGAAACGCGUCUCCCUCCUAAGGAAAAGACUGCGGGUUCGAGUCCCGUACGGAACG: at most 0.5; GUACCGUUGGCGUAAUGGUGACGCGUCUCCCUCCUAAGGAGAUGACUGCGGGUUGGAGUCUCGUACGGAACG: at most 0.5; GUACCGUUGGCGUAGUGGAAACGCGUCUCCCUCCUAAGGAAAAGACUGCAGGUUCGAGUCCCGUACGGAACG: at most 0.5.
GUACCGUUGGCGUAAUGGUAACGCGUCUCCCUCCUAGGGAGGAGACUGCAGGUUUGAGUCCCGCACGGAACG: the yeast fitness was at most 0.5.
Next, GUACCGUUGGCGUAAUGGUAACGCGUCUCCCUCCUACGGAGACGACUGCGGGUUCGAGUCCCGUACGGAACG: at most 0.5; GUACCGUUGGCGUAAUGGUUACGCGUCUCCCUCCUAGGGAGAAGACUGCGGGUUCGAGUCCCGUACGGAACG: 0.608.
On to GUACCGUUGGCGUAAUGGUAACGCGUCUCCCUCCUGAGGAGAAGACUGCGGGUUCGAGUCCCGUACGGACCG, for which the yeast fitness stood at 0.991.
The result for GUACCGUUGGCGUAUUGGUAACGCGUCGCCCUCCUAAGGAGAAGACUGCGGGUUAGAGUCCCGUACGGAUCG reads 0.779; that for GUACCGUUGGCGUAAUGGUUACGCGUCUGCCUCCUAAGGAGAAGACUGGGGGUUCGAGUCCCCUACGGAACG, at most 0.5; that for GUACCGUUGGCGUAAUGGUAACGCGUCUCCCUCCUGAGGAGAAGACUGCGGGUUCGAGUCCCGUACGGAACG, 0.868.
The result for GUACCGUUGGCGUAAUGGUACCGGGUCUCCCUCCUAAGGAGAAGACUGCGGGUUCGAGUCCGGUACGGAGCG reads at most 0.5; that for GUACCGUUGGCGUAAUGGUCACGCGUCUCCCACCUAAGGAGAAGACUGCGGGUUCGAGUCCCGUACGGAGCG, at most 0.5.
The result for GUACCGUUGGCGUAAUGGUCGCGCGUCUCCCUCCUAAGGAGAAGACUGCGGGUUCGAGUCACGUACGGAACG reads 0.514.
On to GUACCGUUGGCGUAAUGGUAACGCGUCUCCCUCCUAUGGAGAAGACUGCGGGUUCGAGUCCCGUACGGAACG, for which the yeast fitness is 0.754.
The result for GUACCGUUGGCGUAAUGGUAACGCGUCUCCCUCCUAGGGAGAAGACUGCGGGUUCGAGUCCCGUACGGAACG reads 0.887; that for GUACCGUUGGCGUAAUGGUAACGCGUCUCCCUCCUACGGAGAAGACUGCGGGUUCGAGUCCCGUACGGAACG, 0.796; that for GUACCGUUGGCGUAAUGGUAGCGCGUCUCCAUCCUAAGGAGAAGACUCCGGGUUCGAGUCCCGUACGGAACG, at most 0.5.
Next, GUACCGUUGGCGUAAUGGUAACGCGUCUCCCUCCUAAGGGGAAGACUGCGGGUUCGCGUCCCGUACGGCACG: at most 0.5.
As to GUACCGUUGGCGUAUUGGUAACGCGUCUCCCUCUUAAGGAGAAGACUACGGGUUCGAGUUCCGUACGGAACG, the yeast fitness is at most 0.5.
The result for GUACCGUUGGCGUAAUGGUAACGCGUCUCCCUCCUGAGGAGAAGACUGCGGGUUCGAGUCCCGUAUGGAACG reads 0.666; that for GUACCGUUGGCGUAAUGGUAACGCGUCUCCCUCCUAAGGGGAAGACUGCGGGUUGGAGUCCCGUACGGAACG, 0.813; that for GUACCGUUGGCGUAAUGGUAUCGCGUCUCCCUCCUAAGGAGAAGACUGCGGGUUCGAGUCCCGUACGGAACG, 0.71.
Next, GUACCGUUGGCGUAAUGGUACCGCGUCUCCCUCCUAAGGAGAAGACUGCGGGUUCGAGUCCCGUACGGAACG: 0.768; GUACCGUUGGCGUAAUGGUAGCGCGUCUCCCUCCUAAGGAGAAGACUGCGGGUUCGAGUCCCGUACGGAACG: 0.926.

(Values after the RNAGym collection of RNA variant scans (doi:10.1126/science.aae0568).)
